Laboratory results published in publication PMC9817006 (Journal of psychopharmacology (Oxford, England), 2022).
Where two headings read alike, the source gives them in different places.

Legend:
[1] = test system: C57BL/6J mice; β2 WT and KO mice; test: Body temperature; type: in vivo; conditions: 0.5 mg/kg s.c.
Summary of the method: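 Mixed-sex β2 WT and KO mice on a C57BL/6J background, 8/group, given saline or test compound 0.5 mg/kg s.c. Rectal temperature read by thermistor probe inserted 24 mm, just before and at set times after injection. Change from pre-treatment reading computed per mouse; room temperature 21–24°C.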

ICR mice = test: Hot-plate test; type: in vivo
Summary of the method: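 Hot plate at 55.0 °C, mouse confined in a 10 cm glass cylinder. Two control latencies taken ≥10 min apart; endpoint is a jump or paw lick. ICR mice (6/group) given test compound s.c. (0.001–0.5 mg/kg) or saline and tested 5–120 min post-dose. %MPE = (test−control)/(40−control)×100.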

β3α4β2α6β2 nAChR = β3α4β2α6β2 nAChR (Homo sapiens, UniProt P17787+P43681+Q15825); test: Two-electrode voltage clamp in Xenopus oocytes, α6-containing concatemer; type: cell-based
Summary of the method: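 α6-containing receptor expressed in Xenopus oocytes as a five-subunit human β3α4β2α6β2 concatemer cRNA. Voltage clamp at −60 mV, 24°C, in Ringer's (pH 7.2, 1 μM atropine). Test compound applied 12 s at varying concentrations, 181 s washout. Peak current and net charge referenced to same-cell 30 μM ACh controls and rescaled to ACh maximum from other experiments; ≥4 oocytes.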

rats = conditions: ref Freitas et al., 2016; cited from earlier work
[2] = target: high sensitivity α4(2)β2(3) nAChR (Homo sapiens, UniProt P17787+P43681); test: Two-electrode voltage clamp in Xenopus oocytes, HS α4β2; type: cell-based
Summary of the method: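 Human HS α4β2 nAChR from in vitro–transcribed cRNA in Xenopus oocytes. Two-electrode clamp at −60 mV, 24°C, in Ringer's (pH 7.2, 1 μM atropine) perfused at 2 ml/min. Test compound over a concentration range as 12 s applications with 181 s washout. Peak current and net charge taken relative to same-cell 10 μM ACh controls, then scaled to ACh maximum from separate experiments; ≥4 oocytes.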

[3] = test system: C57BL/6J mice; β2 and α6 WT and KO mice; test: Conditioned place preference; type: in vivo
Summary of the method: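 Three-chamber place conditioning in β2 and α6 WT and KO mice (C57BL/6J background, 8–10/group). Day 1: 5 min confinement to the middle chamber, then 15 min free access. Test compound (0.05 mg/kg s.c.) or vehicle given over three conditioning days, sessions 4 h apart, paired chamber randomized. Day 5: drug-free 15 min test. Score = drug-paired-side time on test day minus baseline.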

C57BL/6J mice [4] = test: Tail-flick test; type: in vivo; conditions: 0.5 mg/kg s.c., 5-120 min
Summary of the method: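 Tail-flick test. A control latency (2–4 sec) was measured for each mouse before dosing, with a 10 sec maximum. Mice (n=6/group) received saline or test compound 0.5 mg/kg s.c. and were tested at 5, 10, 15, 30, 60 and 120 min. %MPE = ((test−control)/(10−control)) × 100.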

[5] = target: low sensitivity α4(3)β2(2) nAChR (Homo sapiens, UniProt P17787+P43681); test: Two-electrode voltage clamp in Xenopus oocytes, LS α4β2; type: cell-based
Summary of the method: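 LS α4β2 nAChR (human, cRNA in Xenopus oocytes) clamped at −60 mV, 24°C, with Ringer's (pH 7.2, 1 μM atropine) at 2 ml/min. Varying test compound concentrations applied for 12 s, then 181 s washout. Peak currents and net charge normalized to same-cell 100 μM ACh controls, then adjusted to ACh maximum determined separately; at least four oocytes.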

C57BL/6J mice [6] = test: Hot-plate test; type: in vivo; conditions: 0.5 mg/kg s.c., 5-120 min
Summary of the method: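 Hot plate held at 55.0 °C, with mice confined in a 10 cm glass cylinder. Two control latencies were taken at least 10 min apart. Latency was scored at a jump or at licking of the front or hind paws. Mice (n=6/group) received saline or test compound 0.5 mg/kg s.c. and were tested at 5, 10, 15, 30, 60 and 120 min. %MPE = ((test−control)/(40−control)) × 100.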

[7] = β3α4β2α6β2, normalized to the maximum ACh responses
[8] = α4(2)β2(3), normalized to the maximum ACh responses
[9] = α4(3)β2(2), normalized to the maximum ACh responses

Sequence of high sensitivity α4(2)β2(3) nAChR (P17787 26-502): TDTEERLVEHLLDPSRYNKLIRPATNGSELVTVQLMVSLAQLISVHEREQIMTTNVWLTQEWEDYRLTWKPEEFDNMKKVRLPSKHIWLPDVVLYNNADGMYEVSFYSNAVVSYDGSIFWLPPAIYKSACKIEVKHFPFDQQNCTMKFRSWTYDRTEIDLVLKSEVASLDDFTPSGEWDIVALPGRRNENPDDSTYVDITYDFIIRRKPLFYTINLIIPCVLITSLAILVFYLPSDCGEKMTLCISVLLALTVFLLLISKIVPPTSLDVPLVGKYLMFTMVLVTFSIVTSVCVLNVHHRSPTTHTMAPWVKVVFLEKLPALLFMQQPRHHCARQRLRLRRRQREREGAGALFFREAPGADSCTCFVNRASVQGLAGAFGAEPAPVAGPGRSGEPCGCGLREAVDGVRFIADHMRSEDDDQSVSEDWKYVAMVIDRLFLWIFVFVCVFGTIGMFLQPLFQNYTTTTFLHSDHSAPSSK
Sequence of high sensitivity α4(2)β2(3) nAChR (P43681 29-627 limits assumed): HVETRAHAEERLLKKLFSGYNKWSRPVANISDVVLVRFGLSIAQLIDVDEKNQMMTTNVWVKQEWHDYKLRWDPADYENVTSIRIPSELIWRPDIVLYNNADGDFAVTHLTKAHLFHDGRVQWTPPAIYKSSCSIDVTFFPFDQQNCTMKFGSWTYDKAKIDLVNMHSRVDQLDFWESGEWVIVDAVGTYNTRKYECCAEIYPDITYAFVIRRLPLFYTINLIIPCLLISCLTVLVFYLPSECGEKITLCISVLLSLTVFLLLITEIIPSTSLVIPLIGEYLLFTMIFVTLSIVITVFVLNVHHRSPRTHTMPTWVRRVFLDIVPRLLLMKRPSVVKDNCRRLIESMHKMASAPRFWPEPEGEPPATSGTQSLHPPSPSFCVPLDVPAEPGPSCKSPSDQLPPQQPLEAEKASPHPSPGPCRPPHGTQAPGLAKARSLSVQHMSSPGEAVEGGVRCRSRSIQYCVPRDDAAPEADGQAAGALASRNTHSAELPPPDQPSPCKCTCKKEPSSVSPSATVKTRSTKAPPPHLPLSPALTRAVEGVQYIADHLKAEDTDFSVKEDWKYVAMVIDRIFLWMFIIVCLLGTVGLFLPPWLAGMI
Sequence of high sensitivity α4(2)β2(3) nAChR (P17787 26-502): as the sequence (P17787 26-502) above
Sequence of low sensitivity α4(3)β2(2) nAChR (P17787 26-502): as above
Sequence of low sensitivity α4(3)β2(2) nAChR (P43681 29-627 limits assumed): as the sequence (P43681 29-627 limits assumed) above
Sequence of low sensitivity α4(3)β2(2) nAChR (P43681 29-627 limits assumed): as above
Sequence of β3α4β2α6β2 nAChR (P43681 29-627 limits assumed): as above
Sequence of β3α4β2α6β2 nAChR (P17787 26-502): as the sequence (P17787 26-502) above
Sequence of β3α4β2α6β2 nAChR (Q15825 26-494): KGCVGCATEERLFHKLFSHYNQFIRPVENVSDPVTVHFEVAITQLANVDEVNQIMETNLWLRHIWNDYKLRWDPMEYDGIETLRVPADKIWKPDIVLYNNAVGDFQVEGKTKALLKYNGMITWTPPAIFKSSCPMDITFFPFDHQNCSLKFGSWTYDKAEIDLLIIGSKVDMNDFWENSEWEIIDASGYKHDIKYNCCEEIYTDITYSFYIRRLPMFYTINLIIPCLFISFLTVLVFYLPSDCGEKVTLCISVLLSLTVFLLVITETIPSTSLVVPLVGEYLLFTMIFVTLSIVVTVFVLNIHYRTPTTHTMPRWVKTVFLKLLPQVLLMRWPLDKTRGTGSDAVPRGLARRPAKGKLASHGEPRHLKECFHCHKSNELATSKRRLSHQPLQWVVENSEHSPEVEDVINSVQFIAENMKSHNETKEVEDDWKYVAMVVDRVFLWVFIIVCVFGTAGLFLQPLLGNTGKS
Sequence of β3α4β2α6β2 nAChR (P17787 26-502): as the sequence (P17787 26-502) above

Ic1cncc(OC[C@@H]2CCN2)c1 [5IA, 5-Iodo-A-85380]
Body temperature, time course (in words) ([1]; C57BL/6J mice, vs vehicle): significant reductions in body temperature in comparison to their vehicle controls at 15-, 30- and 60-min
Hypothermic effect in β2 KO vs WT mice (in words) ([1]; β2 WT and KO mice): significantly abolished in β2 KO mice
Antinociceptive response, hot-plate test (ICR mice; 0.001 mg/kg s.c., 5 min after injection): 8 ± 3 % MPE
Antinociceptive response, hot-plate test (ICR mice; 0.001 mg/kg s.c., 10 min after injection): 10 ± 3 % MPE
Antinociceptive response, hot-plate test (ICR mice; 0.001 mg/kg s.c., 15 min after injection): 10 ± 5 % MPE
Antinociceptive response, hot-plate test (ICR mice; 0.001 mg/kg s.c., 30 min after injection): 4 ± 3 % MPE
Antinociceptive response, hot-plate test (ICR mice; 0.001 mg/kg s.c., 60 min after injection): 8 ± 5 % MPE
Antinociceptive response, hot-plate test (ICR mice; 0.001 mg/kg s.c., 120 min after injection): 11 ± 5 % MPE
Antinociceptive response, hot-plate test (ICR mice; 0.01 mg/kg s.c., 5 min after injection): 9 ± 3 % MPE
Antinociceptive response, hot-plate test (ICR mice; 0.01 mg/kg s.c., 10 min after injection): 7 ± 3 % MPE
Antinociceptive response, hot-plate test (ICR mice; 0.01 mg/kg s.c., 15 min after injection): 7 ± 3 % MPE
Antinociceptive response, hot-plate test (ICR mice; 0.01 mg/kg s.c., 30 min after injection): 5 ± 3 % MPE
Antinociceptive response, hot-plate test (ICR mice; 0.01 mg/kg s.c., 60 min after injection): 13 ± 6 % MPE
Antinociceptive response, hot-plate test (ICR mice; 0.01 mg/kg s.c., 120 min after injection): 5 ± 3 % MPE
Antinociceptive response, hot-plate test (ICR mice; 0.1 mg/kg s.c., 5 min after injection): 7 ± 2 % MPE
Antinociceptive response, hot-plate test (ICR mice; 0.1 mg/kg s.c., 10 min after injection): 6 ± 3 % MPE
Antinociceptive response, hot-plate test (ICR mice; 0.1 mg/kg s.c., 15 min after injection): 3 ± 2 % MPE
Antinociceptive response, hot-plate test (ICR mice; 0.1 mg/kg s.c., 30 min after injection): 0 ± 0 % MPE
Antinociceptive response, hot-plate test (ICR mice; 0.1 mg/kg s.c., 60 min after injection): 8 ± 4 % MPE
Antinociceptive response, hot-plate test (ICR mice; 0.1 mg/kg s.c., 120 min after injection): 14 ± 6 % MPE
Antinociceptive response, hot-plate test (ICR mice; 0.5 mg/kg s.c., 5 min after injection): 17 ± 5 % MPE
Antinociceptive response, hot-plate test (ICR mice; 0.5 mg/kg s.c., 10 min after injection): 11 ± 8 % MPE
Antinociceptive response, hot-plate test (ICR mice; 0.5 mg/kg s.c., 15 min after injection): 18 ± 9 % MPE
Antinociceptive response, hot-plate test (ICR mice; 0.5 mg/kg s.c., 30 min after injection): 10 ± 6 % MPE
Antinociceptive response, hot-plate test (ICR mice; 0.5 mg/kg s.c., 60 min after injection): 11 ± 7 % MPE
Antinociceptive response, hot-plate test (ICR mice; 0.5 mg/kg s.c., 120 min after injection): 11 ± 4 % MPE
Effect on acute thermal antinociception, hot plate test (in words) (ICR mice; 0.001-0.5 mg/kg s.c., 5-120 min): no significant effect of 5IA on acute thermal antinociception in the hot plate test
EC50 (β3α4β2α6β2 nAChR; read-out: Net Charge EC50, β3α4β2α6β2): 19 ± 0.4 nM
EC50 (β3α4β2α6β2 nAChR; read-out: Peak Currents EC50, β3α4β2α6β2): 11 ± 0.01 nM
Efficacy (in words) (β3α4β2α6β2 nAChR; α6-containing subtypes): intermediate efficacy
Net Charge Imax (β3α4β2α6β2 nAChR; [7]): 0.76 ± 0.01
Peak Currents Imax (β3α4β2α6β2 nAChR; [7]): 0.78 ± 0.1
Intracranial self-stimulation (ICSS) (in words) (rats): dose-dependently produced facilitated intracranial self-stimulation (ICSS)
Effect on current duration (in words) ([2]; HS α4β2 receptors): prolonged the currents
Efficacy (in words) ([2]; high sensitivity α4(2)β2(3)): full agonist
EC50 ([2]; read-out: Net Charge EC50, α4(2)β2(3)): 62 ± 11 nM
EC50 ([2]; read-out: Peak Currents EC50, α4(2)β2(3)): 42 ± 2 nM
Net Charge Imax [2, 8]: 3.0 ± 0.18
Peak Currents Imax [2, 8]: 1.3 ± 0.02
Conditioned place preference, dose-response (in words) ([3]; C57BL/6J mice, 0.01, 0.05, 0.1, 0.5 or 1 mg/kg s.c.): significant 5IA induced-CPP at 0.05 and 0.1 mg/kg, but not at 0.01, 0.5, and 1 mg/kg
Conditioned place preference, α6 WT vs KO (in words) ([3]; α6 WT and KO mice, 0.05 mg/kg s.c.): no significant difference in 5IA-induced CPP between α6 WT and KO mice
Conditioned place preference (in words) ([3]; β2 KO mice, 0.05 mg/kg s.c.): significantly abolished in β2 KO mice
Conditioned place preference (in words) ([3]; β2 WT mice, 0.05 mg/kg s.c.): significant CPP in comparison to their vehicle counterparts
Effect on acute thermal antinociception, tail-flick test (in words) (C57BL/6J mice [4]): no significant effect of 5IA on acute thermal antinociception in the hot plate or tail-flick test
Efficacy (in words) ([5]; low sensitivity α4(3)β2(2)): very low efficacy
EC50 ([5]; read-out: Net Charge EC50, α4(3)β2(2)): 25 ± 14 nM
EC50 ([5]; read-out: Peak Currents EC50, α4(3)β2(2)): 37 ± 6.3 nM
Net Charge Imax [5, 9]: 0.22 ± 0.04
Peak Currents Imax [5, 9]: 0.22 ± 0.1
Effect on acute thermal antinociception, hot plate test (in words) (C57BL/6J mice [6]): no significant effect of 5IA on acute thermal antinociception in the hot plate or tail-flick test
